Consider 14 molecules from ChEMBL document CHEMBL1147557, “Glycosyltransferase activity can be selectively modulated by chemical modifications of acceptor substrates” (Bioorg Med Chem Lett, 2004).

Calls of active or inactive are those of the source. The calls are words filed in the database; no cut-off is given here.

Data set [1] has as its target T1, Beta-galactoside alpha-2,6-sialyltransferase 1 (Rattus norvegicus) (UniProt P13721).
T1 sequence (whole entry): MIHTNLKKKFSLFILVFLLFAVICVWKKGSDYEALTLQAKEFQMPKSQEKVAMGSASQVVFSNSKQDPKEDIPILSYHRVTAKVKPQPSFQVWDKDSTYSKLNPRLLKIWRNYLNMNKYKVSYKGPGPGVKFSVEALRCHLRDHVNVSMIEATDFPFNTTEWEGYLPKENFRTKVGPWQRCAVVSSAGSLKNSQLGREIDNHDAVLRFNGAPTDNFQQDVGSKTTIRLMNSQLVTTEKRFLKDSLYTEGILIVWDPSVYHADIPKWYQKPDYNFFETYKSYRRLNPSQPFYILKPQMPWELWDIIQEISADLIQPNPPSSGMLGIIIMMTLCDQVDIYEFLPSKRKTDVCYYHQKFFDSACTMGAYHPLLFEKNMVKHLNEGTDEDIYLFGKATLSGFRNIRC
The data set is described as follows: (§1) Kinetic parameter of sialylation by alpha-2,6-sialyltransferase. A digest of the protocol: (§2)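 Rat liver recombinant α-2,6-sialyltransferase transferring CMP-[14C]-Neu5Ac to LacNAc-based acceptors. Apparent kinetic parameters (Km, Vmax) were determined by previously reported assays. Vmax is expressed relative to unmodified LacNAc, which is set at 1.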

The test system of data set [2] is Alpha-(1,3)-fucosyltransferase 6 (Homo sapiens). As to the kind of experiment: Kinetic parameter of […] by fucosyltransferase 6 alpha 1,3.
Data set [3] shares this test system. The data set is described as follows: Kinetic parameter of […] of compound by fucosyltransferase 6 alpha 1,3; Not active.
Substrate in data set [4]: CO[C@@H]1O[C@@H](CNC=O)[C@@H](O[C@@H]2O[C@@H](CO)[C@H](O)[C@H](O)[C@@H]2OC)[C@H](O)[C@@H]1NC(C)=O
As to the kind of experiment: (§3) Apparent kinetic parameter of sialylation by alpha-2,6-sialyltransferase. The settings on record: Rattus norvegicus. Summed up: as §2

Substrate in data set [5]: COC[C@@H]1O[C@@H](OC)[C@@H](NC(C)=O)[C@@H](O)[C@@H]1O[C@@H]1O[C@@H](CO)[C@H](O)[C@H](O)[C@@H]1OC
The description is as §3. The conditions noted are these: Rattus norvegicus. A digest of the protocol:
as §2

Substrate in data set [6]: CO[C@@H]1O[C@@H](CN)[C@@H](O[C@@H]2O[C@@H](CO)[C@H](O)[C@H](O)[C@@H]2O)[C@H](O)[C@@H]1NC(C)=O
The data set is described as §3. The conditions noted are these: Rattus norvegicus. Summed up: as §2

Substrate in data set [7]: CO[C@@H]1O[C@@H](CO)[C@@H](O[C@@H]2O[C@@H](CO)[C@H](O)[C@H](O)[C@@H]2O)[C@H](O)[C@@H]1NC(C)=O
The data set is described as §3. The conditions noted are these: Rattus norvegicus. A digest of the protocol:
as §2

Substrate in data set [8]: COC[C@@H]1O[C@@H](OC)[C@@H](NC(C)=O)[C@@H](O)[C@@H]1O[C@@H]1O[C@@H](CO)[C@H](O)[C@H](O)[C@@H]1O
The description is as §3. The settings on record: Rattus norvegicus. Summed up: as §2

Substrate in data set [9]: CO[C@@H]1O[C@@H](CNS(C)(=O)=O)[C@@H](O[C@@H]2O[C@@H](CO)[C@H](O)[C@H](O)[C@@H]2O)[C@H](O)[C@@H]1NC(C)=O
The description is as §3. The conditions noted are these: Rattus norvegicus. Summed up: as §2

Substrate in data set [10]: CO[C@@H]1O[C@@H](CNC(C)=O)[C@@H](O[C@@H]2O[C@@H](CO)[C@H](O)[C@H](O)[C@@H]2O)[C@H](O)[C@@H]1NC(C)=O
Described as §3. The settings on record: Rattus norvegicus. A digest of the protocol: as §2

Substrate in data set [11]: CNC(=O)[C@@H]1O[C@@H](OC)[C@@H](NC(C)=O)[C@@H](O)[C@@H]1O[C@@H]1O[C@@H](CO)[C@H](O)[C@H](O)C1O
The data set is described as §3. The conditions noted are these: Rattus norvegicus. A digest of the protocol:
as §2

Substrate in data set [12]: CO[C@@H]1O[C@@H](CNC=O)[C@@H](O[C@@H]2O[C@@H](CO)[C@H](O)[C@H](O)[C@@H]2O)[C@H](O)[C@@H]1NC(C)=O
Described as §3. The conditions noted are these: Rattus norvegicus. A digest of the protocol: as §2

Substrate in data set [13]: CO[C@@H]1O[C@@H](COS(C)(=O)=O)[C@@H](O[C@@H]2O[C@@H](CO)[C@H](O)[C@H](O)[C@@H]2O)[C@H](O)[C@@H]1NC(C)=O
The data set is described as §3. The settings on record: Rattus norvegicus. Summed up: as §2

Substrate in data set [14]: CO[C@@H]1O[C@@H](C(N)=O)[C@@H](O[C@@H]2O[C@@H](CO)[C@H](O)[C@H](O)[C@@H]2O)[C@H](O)[C@@H]1NC(C)=O
The description is as §3. The conditions noted are these: Rattus norvegicus. A digest of the protocol: as §2

Substrate in data set [15]: CO[C@@H]1O[C@@H](CO)[C@@H](O[C@@H]2O[C@@H](CO)[C@H](O)[C@H](O)[C@@H]2OC)[C@H](O)[C@@H]1NC(C)=O
Described as §3. The conditions noted are these: Rattus norvegicus. A digest of the protocol:
as §2

Substrate in data set [16]: CO[C@@H]1O[C@@H](CNC=O)[C@@H](O[C@@H]2O[C@@H](CO)[C@H](O)[C@H](O)[C@@H]2OC)[C@H](O)[C@@H]1NC(C)=O
Described as §1. The settings on record: Rattus norvegicus. A digest of the protocol: as §2

Substrate in data set [17]: COC[C@@H]1O[C@@H](OC)[C@@H](NC(C)=O)[C@@H](O)[C@@H]1O[C@@H]1O[C@@H](CO)[C@H](O)[C@H](O)[C@@H]1OC
Described as §1. The conditions noted are these: Rattus norvegicus. A digest of the protocol:
as §2

Substrate in data set [18]: CO[C@@H]1O[C@@H](CN)[C@@H](O[C@@H]2O[C@@H](CO)[C@H](O)[C@H](O)[C@@H]2O)[C@H](O)[C@@H]1NC(C)=O
The description is as §1. The settings on record: Rattus norvegicus. Summed up: as §2

Substrate in data set [19]: CO[C@@H]1O[C@@H](CO)[C@@H](O[C@@H]2O[C@@H](CO)[C@H](O)[C@H](O)[C@@H]2O)[C@H](O)[C@@H]1NC(C)=O
The data set is described as §1. The settings on record: Rattus norvegicus. A digest of the protocol:
as §2

Substrate in data set [20]: COC[C@@H]1O[C@@H](OC)[C@@H](NC(C)=O)[C@@H](O)[C@@H]1O[C@@H]1O[C@@H](CO)[C@H](O)[C@H](O)[C@@H]1O
The description is as §1. The settings on record: Rattus norvegicus. A digest of the protocol:
as §2

Substrate in data set [21]: CO[C@@H]1O[C@@H](CNS(C)(=O)=O)[C@@H](O[C@@H]2O[C@@H](CO)[C@H](O)[C@H](O)[C@@H]2O)[C@H](O)[C@@H]1NC(C)=O
The description is as §1. The settings on record: Rattus norvegicus. A digest of the protocol:
as §2

Substrate in data set [22]: CO[C@@H]1O[C@@H](CNC(C)=O)[C@@H](O[C@@H]2O[C@@H](CO)[C@H](O)[C@H](O)[C@@H]2O)[C@H](O)[C@@H]1NC(C)=O
The description is as §1. The settings on record: Rattus norvegicus. Summed up:
as §2

Substrate in data set [23]: CNC(=O)[C@@H]1O[C@@H](OC)[C@@H](NC(C)=O)[C@@H](O)[C@@H]1O[C@@H]1O[C@@H](CO)[C@H](O)[C@H](O)C1O
The description is as §1. The settings on record: Rattus norvegicus. A digest of the protocol:
as §2

Substrate in data set [24]: CO[C@@H]1O[C@@H](CNC=O)[C@@H](O[C@@H]2O[C@@H](CO)[C@H](O)[C@H](O)[C@@H]2O)[C@H](O)[C@@H]1NC(C)=O
The data set is described as §1. The settings on record: Rattus norvegicus. Summed up:
as §2

Substrate in data set [25]: CO[C@@H]1O[C@@H](COS(C)(=O)=O)[C@@H](O[C@@H]2O[C@@H](CO)[C@H](O)[C@H](O)[C@@H]2O)[C@H](O)[C@@H]1NC(C)=O
Described as §1. The settings on record: Rattus norvegicus. A digest of the protocol: as §2

Substrate in data set [26]: CO[C@@H]1O[C@@H](C(N)=O)[C@@H](O[C@@H]2O[C@@H](CO)[C@H](O)[C@H](O)[C@@H]2O)[C@H](O)[C@@H]1NC(C)=O
The data set is described as §1. The conditions noted are these: Rattus norvegicus. Summed up:
as §2

Substrate in data set [27]: CO[C@@H]1O[C@@H](CO)[C@@H](O[C@@H]2O[C@@H](CO)[C@H](O)[C@H](O)[C@@H]2OC)[C@H](O)[C@@H]1NC(C)=O
Described as §1. The conditions noted are these: Rattus norvegicus. A digest of the protocol: as §2

Consider `CO[C@@H]1O[C@@H](CNC(C)=O)[C@@H](O[C@@H]2O[C@@H](CO)[C@H](O)[C@H](O)[C@@H]2O)[C@H](O)[C@@H]1NC(C)=O`, for which the Vmax / Km in data set [1] was determined as 0.4; in [2] it was 6.8.
As to `CO[C@@H]1O[C@@H](CNC=O)[C@@H](O[C@@H]2O[C@@H](CO)[C@H](O)[C@H](O)[C@@H]2O)[C@H](O)[C@@H]1NC(C)=O`, the Vmax / Km in data set [1] amounted to 1.5; in [2], 7.3.
On the same counts, the results for `COC(=O)[C@@H]1O[C@@H](OC)[C@@H](NC(C)=O)[C@@H](O)[C@@H]1O[C@@H]1O[C@@H](CO)[C@H](O)[C@H](O)[C@@H]1O` are 0.2 and 1.2.
The like results for `CO[C@@H]1O[C@@H](CNC=O)[C@@H](O[C@@H]2O[C@@H](CO)[C@H](O)[C@H](O)[C@@H]2OC)[C@H](O)[C@@H]1NC(C)=O` were, in that order, 0.3 and 9.3.
On the same counts, the results for `COC[C@@H]1O[C@@H](OC)[C@@H](NC(C)=O)[C@@H](O)[C@@H]1O[C@@H]1O[C@@H](CO)[C@H](O)[C@H](O)[C@@H]1O` are 0.2 and 4.5.
In the case of `CNC(=O)[C@@H]1O[C@@H](OC)[C@@H](NC(C)=O)[C@@H](O)[C@@H]1O[C@@H]1O[C@@H](CO)[C@H](O)[C@H](O)C1O` (some centres undefined), the Vmax / Km worked out at 0.08 in [1] and 0.4 in [2].
For the molecule `CO[C@@H]1O[C@@H](CNS(C)(=O)=O)[C@@H](O[C@@H]2O[C@@H](CO)[C@H](O)[C@H](O)[C@@H]2O)[C@H](O)[C@@H]1NC(C)=O`, the figures for the Vmax / Km in data set [1] and in [2] were 0.9 and 8.7, respectively.
On the same counts, the results for `CO[C@@H]1O[C@@H](CO)[C@@H](O[C@@H]2O[C@@H](CO)[C@H](O)[C@H](O)[C@@H]2OC)[C@H](O)[C@@H]1NC(C)=O` are 0.2 and 3.1.
The like results for `COC[C@@H]1O[C@@H](OC)[C@@H](NC(C)=O)[C@@H](O)[C@@H]1O[C@@H]1O[C@@H](CO)[C@H](O)[C@H](O)[C@@H]1OC` were, in that order, 0.04 and 6.7.
As to `CO[C@@H]1O[C@@H](CN)[C@@H](O[C@@H]2O[C@@H](CO)[C@H](O)[C@H](O)[C@@H]2O)[C@H](O)[C@@H]1NC(C)=O`, the Vmax / Km came out at 0.08 in data set [1] and 1.5 in [2].
With `CO[C@@H]1O[C@@H](CO)[C@@H](O[C@@H]2O[C@@H](CO)[C@H](O)[C@H](O)[C@@H]2O)[C@H](O)[C@@H]1NC(C)=O`, the Vmax / Km in data set [1] turned out to be 0.6.
Consider `CO[C@@H]1O[C@@H](COS(C)(=O)=O)[C@@H](O[C@@H]2O[C@@H](CO)[C@H](O)[C@H](O)[C@@H]2O)[C@H](O)[C@@H]1NC(C)=O`, for which the Vmax / Km was determined as 1.3 in data set [1] and 3.6 in data set [2].
On to `CO[C@@H]1O[C@@H](C(N)=O)[C@@H](O[C@@H]2O[C@@H](CO)[C@H](O)[C@H](O)[C@@H]2O)[C@H](O)[C@@H]1NC(C)=O`, for which the Vmax / Km in data set [1] was found to be 0.02. For the same molecule, in data set [3], the “Vmax / Km” value is “inactive”.

B1: Beta-galactoside alpha-2,6-sialyltransferase 1 (Rattus norvegicus), P13721 (protein)
chain: T1 sequence (whole entry)
B1: the Michaelis constant (Km) in [4] worked out at 3100 µM; in data set [5], 11200 µM; in [6], 5800 µM; in data set [7], 1700 µM; in data set [8] it was 4300 µM; in [9], 800 µM. The Km in [10] is 1400 µM; in [11] it was 2400 µM; in data set [12], 1100 µM; in data set [13], 700 µM; in data set [14] it was more than 10000 µM; in data set [15], 4100 µM. Besides, the Vmax amounted to 1 in data set [16]; 0.5 in data set [17]; 0.5 in data set [18]; 1 in data set [19]; 0.8 in data set [20]; 0.7 in [21]. Besides, the Vmax in [22] was 0.6; in [23] it was 0.2; in data set [24], 1.6; in [25], 0.9; in [26], less than 0.2; in data set [27], 0.8.

The Km is the concentration of substrate that gives half-maximal velocity.
